For 13 compounds, IC50 and Activity results are on record in ChEMBL document CHEMBL5357028, “Acetogenins from the Stem of Uvaria rufa and Their Cytotoxic Activity” (J Nat Prod, 2024).

Where a name gives a salt, the structure may show the parent alone. Active and inactive are the calls of the source. No cut-off for these calls is given here.

One assay concerns OVCAR-3. Nature of the assay: Cytotoxicity against human OVCAR-3 cells assessed as reduction in cell viability measured after 72 hrs by MTS assay. The assay is classed as functional, cell-based. The settings on record: OVCAR-3, 72 h. Summed up: (§1)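 Cells exposed to test substance for 72 h. Viability read by MTS-based absorbance assay (CellTiter 96 AQueous One Solution) relative to DMSO solvent control. Paclitaxel served as positive control.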
A general note: Tetrazolium assays rely on reduction of a dye to a coloured formazan, in cell work by metabolically active cells.

In the next assay the test system is MDA-MB-435. The assay is described as follows: Cytotoxicity against human MDAMB-435 cells assessed as reduction in cell viability measured after 72 hrs by MTS assay. It counts as functional, cell-based. The settings on record: MDA-MB-435, 72 h. Summed up:
as §1

The test system of the next assay is HCT-116. Nature of the assay: Cytotoxicity against human HCT-116 cells assessed as reduction in cell viability measured after 72 hrs by MTT assay. It counts as functional, cell-based. The note with it: HCT-116, 72 h. An outline of the steps:
(§2)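 Cells grown at 37°C, 5% CO₂ (22Rv1 in RPMI 1640, HCT 116 in McCoy's; 10% FBS, penicillin/streptomycin). Trypsinized, 5000 cells/well seeded, 24 h attachment. DMSO stocks diluted in medium to final 100, 20, 4, 0.8, 0.16 and 0.032 μM; 0.5% DMSO vehicle control. After 72 h, MTT 0.5 mg/mL final for 3 h; formazan dissolved in DMSO, A570. Viability relative to DMSO control; duplicates, three independent experiments; IC50 calculated.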

Another assay deals with CWR22R. The assay is described as follows: Cytotoxicity against human 22Rv1 cells assessed as reduction in cell viability measured after 72 hrs by MTT assay. It counts as functional, cell-based. The settings on record: 22Rv1, 72 h. An outline of the steps:
as §2

For assay [1], the system named is Mycobacterium tuberculosis. The assay is described as follows: Antitubercular activity against Mycobacterium tuberculosis H37Rv assessed as inhibition of bacterial growth upto 100 ug/ml. The note with it: dose <= 100.0 µg/ml. The assay is classed as functional, organism-based.

As for `CCCCCC[C@H](O)CCC[C@H](O)[C@H]1CC[C@H]([C@H]2CC[C@H]([C@H](O)CCCCCCCCCCCCC3=C[C@H](C)OC3=O)O2)O1` [SQUAMOCIN], the concentration for half-maximal inhibition (IC50) – broadly, the concentration that gives 50% inhibition – in the assay with OVCAR-3 turned out to be 4.5 µM; with MDA-MB-435 it was 4.6 µM; in the assay on HCT-116, 1.2 µM; with CWR22R, 6.4 µM.

For the compound `CC(=O)O[C@H]1C(=O)[C@@]2(C)[C@H]([C@H](OC(=O)c3ccccc3)[C@]3(O)C[C@H](OC(=O)[C@H](O)[C@@H](NC(=O)c4ccccc4)c4ccccc4)C(C)=C1C3(C)C)[C@]1(OC(C)=O)CO[C@@H]1C[C@@H]2O` [PACLITAXEL], the 50% inhibitory concentration (IC50) was determined as 0.0056 µM in the assay with OVCAR-3 and 0.0026 µM with MDA-MB-435.

Regarding `CCCCCCCCCC[C@@H](O)[C@H]1CC[C@H]([C@H]2CC[C@H]([C@H](O)CCCCCCCCCCCCC3=C[C@H](C)OC3=O)O2)O1` [ISODESAACETYLUVARICIN], the half-maximal inhibitory concentration (IC50) was more than 10 µM in the assay with OVCAR-3, 4.1 µM with MDA-MB-435, 2.8 µM with HCT-116 and 7.8 µM with CWR22R.

For `CCCCCCCCCC[C@H](O)[C@H]1CC[C@H]([C@H]2CC[C@H]([C@H](O)CCCCCCCCCCCCC3=C[C@H](C)OC3=O)O2)O1` [BULLANIN], the IC50 is more than 10 µM in the assay on OVCAR-3, 5.3 µM in the assay on MDA-MB-435, 29.1 µM in the assay on HCT-116 and 16.5 µM in the assay with CWR22R.

Regarding `CC[C@]1(O)C[C@@H]2CN(CCc3c([nH]c4ccccc34)[C@@](C(=O)OC)(c3cc4c(cc3OC)N(C)[C@H]3[C@@](O)(C(=O)OC)[C@H](OC(C)=O)[C@]5(CC)C=CCN6CC[C@]43[C@@H]65)C2)C1` [VINBLASTINE SULFATE], the IC50 with HCT-116 and in the assay with CWR22R was 0.001 µM in each case.

Regarding `CCCCCCCCCC[C@H](O)[C@H]1CC[C@H]([C@H]2CC[C@H]([C@H](O)CCCCCCCC[C@H](O)[C@H](O)CCC3=C[C@H](C)OC3=O)O2)O1`, the IC50 in the assay on OVCAR-3 was more than 10 µM; in the assay with MDA-MB-435, 4.6 µM; in the assay with HCT-116 it was 15 µM; in the assay on CWR22R, 8.3 µM.

As to `CCCCCCCCCC[C@@H](O)[C@H]1CC[C@H]([C@H]2CC[C@H]([C@H](O)CCCCCCCCC[C@@H](O)CCC3=C[C@H](C)OC3=O)O2)O1`, the IC50 in the assay on OVCAR-3 came out at 3.5 µM; with MDA-MB-435, 4.6 µM; with HCT-116 it was 9.2 µM; in the assay on CWR22R, 17.5 µM. For the same compound, the outcome in assay [1] was inactive.

For `CCCCCCCCCC[C@@H](O)[C@H]1CC[C@H]([C@H]2CC[C@H]([C@H](O)CCCCCCCC[C@H](O)[C@H](O)CCC3=C[C@H](C)OC3=O)O2)O1`, the IC50 in the assay with OVCAR-3 worked out at 3.7 µM; with MDA-MB-435, 4.4 µM; in the assay with HCT-116, 2.7 µM; in the assay with CWR22R it was 5.5 µM.

Turning to `CCCCCCCCCC[C@H](O)[C@H]1CC[C@H]([C@H]2CC[C@H]([C@H](O)CCCCCCCC[C@H](O)CCCC3=C[C@H](C)OC3=O)O2)O1`, the IC50 was 10 µM in the assay with HCT-116 and 12.5 µM in the assay on CWR22R.

Turning to `CCCCCCCCCC[C@@H](O)[C@H]1CC[C@H]([C@H]2CC[C@H]([C@H](O)CCCCCCCCC[C@H](O)CCC3=C[C@H](C)OC3=O)O2)O1` [UVARIGRANDIN A], the IC50 in the assay with OVCAR-3 was found to be 4.6 µM; in the assay with MDA-MB-435, 4.1 µM; in the assay on HCT-116 it was 5.5 µM; in the assay on CWR22R it was 7 µM.

Take `CCCCCC[C@H](O)CCC[C@H](O)[C@H]1CC[C@H]([C@H]2CC[C@H]([C@H](O)CCCCCCCCCCCCCCC3=C[C@H](C)OC3=O)O2)O1`: the IC50 turned out to be 4.4 µM in the assay on OVCAR-3, 4.5 µM with MDA-MB-435, 1.2 µM with HCT-116 and 5.6 µM in the assay with CWR22R.

As to `CCCCCC[C@H](O)CCC[C@H](O)[C@H]1CC[C@H]([C@H]2CC[C@H]([C@H](O)CCCCCCCCC[C@@H](O)CCC3=C[C@H](C)OC3=O)O2)O1`, the IC50 worked out at 4.5 µM with OVCAR-3, 4.4 µM in the assay with MDA-MB-435, 1.8 µM in the assay with HCT-116 and 8.2 µM with CWR22R.

Consider `COc1cc([C@@H]2c3cc4c(cc3[C@@H](O[C@@H]3O[C@@H]5CO[C@@H](C)O[C@H]5[C@H](O)[C@H]3O)[C@H]3COC(=O)[C@H]23)OCO4)cc(OC)c1O` [ETOPOSIDE], for which the figures for the 50% inhibitory concentration (IC50) in the assay with HCT-116 and with CWR22R were 1.8 µM and 2.3 µM, respectively.
